Assay results reported in ChEMBL document CHEMBL3621126, “Difluoromethyl ketones: Potent inhibitors of wild type and carbamate-insensitive G119S mutant Anopheles gambiae acetylcholinesterase” (Bioorg Med Chem Lett, 2015).
Converted amounts (≈) assume the structure as drawn.

Assays:
Acetylcholinesterase [1] = biological target: T1, Acetylcholinesterase (Homo sapiens, UniProt P22303); assay: Inhibition of recombinant human AChE after 10 mins by Ellman assay
Acetylcholinesterase [2] = biological target: T1, Acetylcholinesterase; assay: Inhibition of recombinant human AChE after 60 mins by Ellman assay
Acetylcholinesterase [3] = biological target: T2, Acetylcholinesterase (Anopheles gambiae, UniProt Q869C3); assay: Inhibition of recombinant Anopheles gambiae wild type AChE after 60 mins by Ellman assay
[4] = Inhibition of recombinant Anopheles gambiae AChE G119S mutant after 60 mins by Ellman assay
Acetylcholinesterase [5] = biological target: T2, Acetylcholinesterase; assay: Inhibition of recombinant Anopheles gambiae wild type AChE after 10 mins by Ellman assay
[6] = Inhibition of Anopheles gambiae AChE G119S mutant after 10 mins by Ellman assay
Anopheles gambiae [7] = assay: Insecticidal activity against Anopheles gambiae G3 assessed as torsal contact toxicity by measuring mortality at 1000 ug/mL after 24 hrs by filter paper based method; format: functional; conditions: G3, 24 h
In short: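 Adult susceptible G3 An. gambiae were tested by the WHO treated-paper tarsal contact protocol. Papers were treated with ethanolic compound solutions at 1000 µg/mL and dried overnight. Mosquitoes were exposed 1 h and mortality recorded after 24 h.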

[8] = biological target: Acetylcholinesterase (Anopheles gambiae) (UniProt Q869C3); assay: Inhibition of recombinant Anopheles gambiae wild type AChE by Ellman assay; conditions: TDE = time-dependent effect
In short: (§1)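 Modified Ellman assay in microtiter plates with recombinant enzymes (human AChE, wild-type or G119S Anopheles gambiae AChE). Inhibitor preincubated 10 or 60 min at 23 ± 1°C, pH 7.7, 0.1% (v/v) DMSO, before adding substrate. Ten inhibitor concentrations were run alongside inhibitor-free control wells. IC50 was taken from sigmoidal plots of residual activity (v/v0) vs [I].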

Acetylcholinesterase [9] = biological target: T1, Acetylcholinesterase; assay: Inhibition of recombinant human AChE by Ellman assay; conditions: TDE = time-dependent effect; in short: as §1
Anopheles gambiae [10] = assay: Insecticidal activity against Anopheles gambiae G3 assessed as fumigation mortality at 1000 ng/mL after 24 hrs by mason jar assay; format: functional; conditions: G3, 24 h
In short: (§2)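 Fumigation of adult G3 An. gambiae in a sealed 1 L vessel, with % mortality read after 24 h. Nominal concentration was calculated from the inhibitor mass delivered and the vessel volume.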

Anopheles gambiae [11] = assay: Insecticidal activity against Anopheles gambiae G3 assessed as mortality at 50 ng/insect after 24 hrs (reference value: 11 +/- 4%); format: functional
Anopheles gambiae [12] = assay: Ratio of IC50 for recombinant Anopheles gambiae AChE G119S mutant to IC50 for recombinant wild type Anopheles gambiae AChE after 60 mins
Acetylcholinesterase [13] = biological target: Acetylcholinesterase (Electrophorus electricus, UniProt O42275); assay: Inhibition of electric eel AChE
Anopheles gambiae [14] = assay: Insecticidal activity against Anopheles gambiae G3 assessed as torsal contact toxicity by measuring mortality after 24 hrs by filter paper based method; format: functional; conditions: G3, 24 h
In short: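 Adult susceptible G3 An. gambiae were tested by the WHO treated-paper tarsal contact protocol. Papers were treated with ethanolic compound solutions and dried overnight. Mosquitoes were exposed 1 h and mortality recorded 24 h later.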

Anopheles gambiae [15] = assay: Insecticidal activity against Anopheles gambiae G3 assessed as mortality after 24 hrs; format: functional
Anopheles gambiae [16] = assay: Insecticidal activity against Anopheles gambiae G3 assessed as fumigation mortality at 10 ng/mL after 24 hrs by mason jar assay; format: functional; conditions: G3, 24 h; in short: as §2
[17] = Inhibition of recombinant Anopheles gambiae AChE G119S mutant after 330 mins by Ellman assay
In short: (§3)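 Recombinant G119S mutant An. gambiae AChE; modified Ellman assay in microtiter plates at 23 ± 1°C, pH 7.7, 0.1% (v/v) DMSO. Enzyme preincubated with inhibitor over a range of concentrations before substrate added; inhibitor-free controls flank 10 concentrations, right-hand control used for residual activity (v/v0). IC50 taken from sigmoidal plots of v/v0 versus [I].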

[18] = Inhibition of recombinant Anopheles gambiae AChE G119S mutant after 1380 mins by Ellman assay; in short: as §3

T1 sequence (P22303 whole entry): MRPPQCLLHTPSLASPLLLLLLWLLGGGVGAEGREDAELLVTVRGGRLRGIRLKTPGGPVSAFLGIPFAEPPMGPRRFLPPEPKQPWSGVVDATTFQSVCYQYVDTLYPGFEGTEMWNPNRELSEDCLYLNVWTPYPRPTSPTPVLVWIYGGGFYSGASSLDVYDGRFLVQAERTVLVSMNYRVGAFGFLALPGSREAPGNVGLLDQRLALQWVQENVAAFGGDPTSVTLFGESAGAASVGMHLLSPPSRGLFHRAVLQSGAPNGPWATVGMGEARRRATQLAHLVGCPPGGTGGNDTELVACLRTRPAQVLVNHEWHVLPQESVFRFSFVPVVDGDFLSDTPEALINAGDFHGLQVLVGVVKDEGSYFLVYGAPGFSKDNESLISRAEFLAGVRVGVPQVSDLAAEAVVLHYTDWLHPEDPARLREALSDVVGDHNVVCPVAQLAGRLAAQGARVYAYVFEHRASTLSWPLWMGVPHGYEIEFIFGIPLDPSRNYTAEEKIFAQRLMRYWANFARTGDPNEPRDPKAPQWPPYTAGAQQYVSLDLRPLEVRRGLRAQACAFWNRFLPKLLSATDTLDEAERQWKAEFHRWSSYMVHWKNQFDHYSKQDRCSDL
Sequence of Acetylcholinesterase (Anopheles gambiae) (Q869C3 39-737 limits assumed): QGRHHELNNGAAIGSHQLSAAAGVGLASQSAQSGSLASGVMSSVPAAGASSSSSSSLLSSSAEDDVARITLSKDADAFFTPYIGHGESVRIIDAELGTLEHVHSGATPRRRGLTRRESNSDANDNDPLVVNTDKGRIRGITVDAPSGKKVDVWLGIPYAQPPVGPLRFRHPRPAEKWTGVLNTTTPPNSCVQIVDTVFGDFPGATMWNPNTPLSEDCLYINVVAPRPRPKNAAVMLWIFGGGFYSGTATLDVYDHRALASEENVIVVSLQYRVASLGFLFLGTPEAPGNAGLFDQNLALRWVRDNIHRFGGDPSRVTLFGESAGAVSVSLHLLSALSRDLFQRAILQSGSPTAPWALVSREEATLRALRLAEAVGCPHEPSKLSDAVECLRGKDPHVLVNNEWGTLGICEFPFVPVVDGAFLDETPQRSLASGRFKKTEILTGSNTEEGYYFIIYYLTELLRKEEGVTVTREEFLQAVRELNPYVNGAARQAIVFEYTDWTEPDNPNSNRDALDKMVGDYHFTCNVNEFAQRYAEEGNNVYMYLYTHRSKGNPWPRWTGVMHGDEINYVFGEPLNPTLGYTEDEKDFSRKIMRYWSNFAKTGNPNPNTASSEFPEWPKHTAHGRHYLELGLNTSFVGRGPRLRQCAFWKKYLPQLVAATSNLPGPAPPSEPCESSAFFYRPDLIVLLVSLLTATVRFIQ
T2 sequence (Q869C3 whole entry): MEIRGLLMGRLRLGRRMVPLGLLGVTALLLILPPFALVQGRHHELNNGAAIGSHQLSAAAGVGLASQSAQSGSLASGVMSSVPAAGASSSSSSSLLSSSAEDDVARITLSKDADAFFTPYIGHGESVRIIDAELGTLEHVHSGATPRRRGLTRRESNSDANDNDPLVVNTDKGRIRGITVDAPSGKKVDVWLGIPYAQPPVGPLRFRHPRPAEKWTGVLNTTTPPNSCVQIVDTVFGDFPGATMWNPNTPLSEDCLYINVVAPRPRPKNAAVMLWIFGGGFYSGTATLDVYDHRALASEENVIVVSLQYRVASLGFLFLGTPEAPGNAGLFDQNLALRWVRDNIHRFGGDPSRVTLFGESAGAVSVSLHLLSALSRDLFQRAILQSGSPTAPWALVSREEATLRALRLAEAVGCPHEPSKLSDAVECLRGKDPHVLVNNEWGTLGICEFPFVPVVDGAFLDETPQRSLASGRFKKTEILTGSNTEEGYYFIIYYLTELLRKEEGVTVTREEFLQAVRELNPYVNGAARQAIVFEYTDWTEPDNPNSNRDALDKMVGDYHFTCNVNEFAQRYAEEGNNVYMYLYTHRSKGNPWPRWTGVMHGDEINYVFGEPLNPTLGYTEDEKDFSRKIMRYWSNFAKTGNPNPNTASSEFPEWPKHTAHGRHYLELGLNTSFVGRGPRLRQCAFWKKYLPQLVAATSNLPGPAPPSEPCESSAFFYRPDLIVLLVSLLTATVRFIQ
Sequence of Acetylcholinesterase (Electrophorus electricus, UniProt O42275) (O42275 whole entry): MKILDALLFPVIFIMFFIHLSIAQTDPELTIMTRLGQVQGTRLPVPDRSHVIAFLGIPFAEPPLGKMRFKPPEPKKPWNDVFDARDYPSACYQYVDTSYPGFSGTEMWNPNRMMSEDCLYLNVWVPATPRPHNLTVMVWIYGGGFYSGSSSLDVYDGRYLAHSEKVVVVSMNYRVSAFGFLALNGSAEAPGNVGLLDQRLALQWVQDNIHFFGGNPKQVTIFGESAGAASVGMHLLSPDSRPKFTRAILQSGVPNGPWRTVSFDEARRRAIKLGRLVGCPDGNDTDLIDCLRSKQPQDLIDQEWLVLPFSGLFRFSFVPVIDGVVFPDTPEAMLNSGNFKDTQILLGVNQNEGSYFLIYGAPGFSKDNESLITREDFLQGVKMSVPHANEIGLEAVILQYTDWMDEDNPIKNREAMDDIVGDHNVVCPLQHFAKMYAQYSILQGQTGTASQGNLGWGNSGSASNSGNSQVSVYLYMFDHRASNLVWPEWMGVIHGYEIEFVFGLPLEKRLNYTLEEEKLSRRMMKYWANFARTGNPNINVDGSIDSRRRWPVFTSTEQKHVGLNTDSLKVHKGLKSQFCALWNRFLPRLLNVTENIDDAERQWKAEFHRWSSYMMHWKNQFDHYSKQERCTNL

Row | SMILES | IC50 (Acetylcholinesterase [1]) [nM] | IC50 (Acetylcholinesterase [2]) [nM] | IC50 (Acetylcholinesterase [3]) [nM] | IC50 [4] [nM] | IC50 (Acetylcholinesterase [5]) [nM] | IC50 [6] [nM] | mortality at 1000 µg/mL (Anopheles gambiae [7]) [%] | inhibition [8] | inhibition (Acetylcholinesterase [9]) | mortality at 1 µg/mL (Anopheles gambiae [10]) [%] | mortality (Anopheles gambiae [11]) [%] | Ratio IC50 (Anopheles gambiae [12]) | Ki (Acetylcholinesterase [13]) [nM] | LC50 (Anopheles gambiae [14]) [µg/mL] | LD50 (Anopheles gambiae [15]) [ng] | mortality at 0.01 µg/mL (Anopheles gambiae [16]) [%] | IC50 [17] [nM] | IC50 [18] [nM]
1 | CC(C)n1cc(C(=O)CF)cn1 | > 10000 | > 10000 | > 10000 | > 10000 | > 10000 | > 10000 | 85 |  |  |  |  |  |  |  |  |  |  | 
2 | C[Si](C)(C)c1cccc(C(=O)C(F)(F)F)c1 | 285 | 92.9 | 257 | 10100 | 848 | > 10000 | 10 | tde | tde |  |  |  |  |  |  |  |  | 
3 | CCC(CC)n1cc(C(=O)C(F)(F)F)cn1 | 3.77 | 2.27 | 0.68 | 1730 | 2.75 | > 10000 | 40 | tde | tde | 86 | 65 | 2500 |  |  |  |  |  | 
4 | CC(C)(C)c1cccc(C(=O)C(F)F)c1 | 6.05 |  |  |  |  |  | 20 |  |  |  |  |  |  |  |  |  |  | 
5 | CC(C)Cn1cc(C(=O)CF)cn1 | > 10000 | > 10000 | > 10000 | > 10000 | > 10000 | > 10000 | 20 |  |  |  |  |  |  |  |  |  |  | 
6 | CC(C)n1cc(C(=O)C(F)F)cn1 | 802 | 869 | 430 | 8380 | 354 | 8290 | 50 |  |  |  |  |  |  |  |  |  |  | 
7 | CC(C)Cn1cc(C(=O)C(F)(F)F)cn1 | 591 | 678 | 1040 | > 10000 | 950 | > 10000 |  | tde | tde |  |  |  |  |  |  |  |  | 
8 | CC(=O)C(F)(F)CCC(C)(C)C |  |  |  |  |  |  |  |  |  |  |  |  | 1.6 |  |  |  |  | 
9 | CCCC(C)n1cc(C(=O)CF)cn1 (stereo not drawn) | 24200 | 17600 | 3290 | > 10000 | 3520 | > 10000 | 20 |  |  |  |  |  |  |  |  |  |  | 
10 | CCC(C)n1cc(C(=O)CF)cn1 (stereo not drawn) | 16900 | 18000 | 2860 | > 10000 | 2750 | > 10000 | 65 |  |  |  |  |  |  |  |  |  |  | 
11 | CNC(=O)Oc1ccccc1OC(C)C [PROPOXUR] | 2300 | 590 | 43.6 | > 10000 | 182 | > 10000 | 39 |  |  | 0 |  |  |  | 32 (≈ 153 µM) | 0.2 |  |  | 
12 | CCC(C)n1cc(C(=O)C(F)F)cn1 (stereo not drawn) | 110 | 85.9 | 25.2 | 185 | 26.3 | 452 | 50 |  |  |  |  |  |  |  |  |  |  | 
13 | O=C(c1cnn(C2CCCC2)c1)C(F)(F)F | 5.2 | 6.11 | 1.54 | 3520 | 2.87 | > 10000 | 40 | tde | tde |  |  |  |  |  |  |  |  | 
14 | CCCC(C)n1cc(C(=O)C(F)(F)F)cn1 (stereo not drawn) | 7.15 | 8.37 | 2.06 | 2000 | 3.74 | 19900 | 0 | tde | tde |  |  |  |  |  |  |  |  | 
15 | CC(C)(C)c1cccc(C(=O)CF)c1 |  |  |  |  |  | > 10000 | 50 |  |  |  |  |  |  |  |  |  |  | 
16 | O=C(CF)c1cnn(C2CCCC2)c1 | 2500 | 1310 | 1540 | > 10000 | 5860 | > 10000 | 0 |  |  |  |  |  |  |  |  |  |  | 
17 | CC(C)Cn1cc(C(=O)C(F)F)cn1 | 9780 | 11000 | 3950 | > 10000 | 3000 | > 10000 |  |  |  |  |  |  |  |  |  |  |  | 
18 | O=C(c1cnn(C2CCCC2)c1)C(F)F | 208 | 244 | 134 | 3390 | 106 | 3220 | 0 |  |  |  |  |  |  |  |  |  |  | 
19 | CC(C)(C)c1cccc(C(=O)C(F)(F)F)c1 | 14.6 | 5 | 18.1 | 20800 | 53.4 | > 10000 | 8 | tde | tde |  |  |  |  |  |  |  |  | 
20 | CCC(CC)n1cc(C(=O)CF)cn1 | 5290 | 5190 | 337 | 3000 | 355 | 2990 | 85 |  |  | 8 |  |  |  |  |  |  |  | 
21 | COP(=O)(OC)OC=C(Cl)Cl [DICHLORVOS] |  |  | 60.1 | 300 | 324 | 1650 |  |  |  |  | 83 |  |  |  |  | 100 |  | 
22 | CCC(C)n1cc(C(=O)C(F)(F)F)cn1 (stereo not drawn) | 6.47 | 8.84 | 2.29 | 2340 | 2.47 | 8180 | 30 | tde | tde |  |  |  |  |  |  |  |  | 
23 | CCC(CC)n1cc(C(=O)C(F)F)cn1 | 28.8 | 35.2 | 1.22 | 125 | 1.01 | 680 | 0 |  |  | 57 | 21 |  |  |  |  |  | 36.7 | 25.1
24 | CC(C)n1cc(C(=O)C(F)(F)F)cn1 | 77.5 | 121 | 285 | > 10000 | 142 | > 10000 | 20 | tde | tde |  |  |  |  |  |  |  |  | 
25 | CCCC(C)n1cc(C(=O)C(F)F)cn1 (stereo not drawn) | 149 | 158 | 29.1 | 297 | 23.4 | 797 | 0 |  |  |  |  |  |  |  |  |  |  | 
